ChEMBL document CHEMBL1155299, “Design, syntheses, and evaluation of Taspase1 inhibitors” (Bioorg Med Chem Lett, 2009)
Active and inactive are the calls of the source. No cut-off for these calls is given here. Peptide text beside a SMILES is read from it.

How the values were obtained:
Threonine aspartase 1 = biological target: T1, Threonine aspartase 1 (Homo sapiens, UniProt Q9H6P5); experiment: Inhibition of recombinant Taspase 1 assessed as accumulation of emitted fluorescence by FRET assay
T1 sequence (Q9H6P5 whole entry): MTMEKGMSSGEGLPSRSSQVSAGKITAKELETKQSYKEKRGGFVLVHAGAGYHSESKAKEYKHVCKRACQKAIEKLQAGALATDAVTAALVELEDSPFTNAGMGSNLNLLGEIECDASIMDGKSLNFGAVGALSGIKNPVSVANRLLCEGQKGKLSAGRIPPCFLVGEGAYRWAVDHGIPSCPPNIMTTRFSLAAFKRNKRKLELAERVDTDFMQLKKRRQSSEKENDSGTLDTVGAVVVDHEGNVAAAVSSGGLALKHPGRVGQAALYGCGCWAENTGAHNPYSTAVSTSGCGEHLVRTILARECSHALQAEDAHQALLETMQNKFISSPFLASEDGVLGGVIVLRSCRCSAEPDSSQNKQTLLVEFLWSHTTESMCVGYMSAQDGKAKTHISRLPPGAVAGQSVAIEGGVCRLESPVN

[1] = biological target: T2, Threonine aspartase 1 (Homo sapiens) (UniProt Q9H6P5); experiment: Inhibition of recombinant Taspase 1 assessed as loss of processing and accumulation of full length p45 fragment by radiographic in vitro cleavage assay added 30 mins before translated p45MLL
T2 sequence (whole entry): T1 sequence (Q9H6P5 whole entry)
In short: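 Substrate was a p45MLL fragment (residues 2,500–2,800) with the CS1 site mutated to block cleavage there. It was made by in vitro translation as 35S-labelled protein, exposed to Taspase1, and cleavage was followed by radiography.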

[2] = biological target: T2, Threonine aspartase 1 (Homo sapiens); experiment: Inhibition of recombinant Taspase 1 assessed as accumulation of emitted fluorescence at 100 uM by FRET assay

Compound	IC50 (Threonine aspartase 1)	Activity [1]	Activity [2]
CC[C@H](C)[C@H](NC(C)=O)C(=O)N[C@@H](CO)C(=O)N[C@@H](CCC(N)=O)C(=O)N[C@@H](CC(C)C)C(=O)N[C@@H](CC(=O)C1(C)CO1)C(=O)O (some centres undefined) (HELM PEPTIDE1{[ac].I.S.Q.L.[CC1(C(=O)C[C@H](N[*:1])C(=O)O)CO1]}$$$$V2.0)	–	Active	–
CC[C@H](C)[C@H](NC(C)=O)C(=O)N[C@@H](CO)C(=O)N[C@@H](CCC(N)=O)C(=O)N[C@@H](CC(C)C)C(=O)N[C@H](/C=C/S(C)(=O)=O)CC(=O)O (HELM PEPTIDE1{[ac].I.S.Q.L.[CS(=O)(=O)/C=C/[C@H](CC(=O)O)N[*:1]]}$$$$V2.0)	–	Active	–
CCCC[C@H](NC(=O)[C@H](CC(C)C)NC(=O)[C@H](CCC(N)=O)NC(=O)[C@H](CO)NC(=O)[C@@H](NC(C)=O)[C@@H](C)CC)C(=O)O (HELM PEPTIDE1{[ac].I.S.Q.L.[Nle]}$$$$V2.0)	–	–	inactive

More lines, now with the values ahead:

IC50 (Threonine aspartase 1)	Activity [1]	Activity [2]	Compound
63.4 µM	Active	–	CC[C@H](C)[C@H](NC(C)=O)C(=O)N[C@@H](CO)C(=O)N[C@@H](CCC(N)=O)C(=O)N[C@@H](CC(C)C)C(=O)N[C@@H](C/C=C/C(C)=O)C(=O)O (HELM PEPTIDE1{[ac].I.S.Q.L.[CC(=O)/C=C/C[C@H](N[*:1])C(=O)O]}$$$$V2.0)
–	–	inactive	CC[C@H](C)[C@H](NC(C)=O)C(=O)N[C@@H](CO)C(=O)N[C@@H](CCC(N)=O)C(=O)N[C@@H](CC(C)C)C(=O)NC1CB(O)OC1=O (some centres undefined) (HELM PEPTIDE1{[ac].I.S.Q.L.[O=C1OB(O)CC1N[*:1]]}$$$$V2.0)
–	–	inactive	CCCC[C@H](NC(=O)[C@H](CC(C)C)NC(=O)[C@H](CCC(N)=O)NC(C)=O)C(=O)O (HELM PEPTIDE1{[ac].Q.L.[Nle]}$$$$V2.0)
> 100 µM	Active	–	CC[C@H](C)[C@H](NC(C)=O)C(=O)N[C@@H](CO)C(=O)N[C@@H](CCC(N)=O)C(=O)N[C@@H](CC(C)C)C(=O)N[C@@H](C/C=C/S(C)(=O)=O)C(=O)O (HELM PEPTIDE1{[ac].I.S.Q.L.[CS(=O)(=O)/C=C/C[C@H](N[*:1])C(=O)O]}$$$$V2.0)
